Data set [1] relates to Oryctolagus cuniculus. The data set can be described thus: Anaesthetic activity measured as anaesthetic dose (AD) required to nullify the rabbit corneal reflex after 5 min. Format: functional, Cornea. In a few lines:
(§1)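 Aqueous drug solution, 0.25 mL, applied to rabbit cornea for 1 min, then wiped off. 100 regular mechanical stimulations were given. The minimal active dose is the concentration that abolished the corneal reflex at 5 min. Testing was repeated until 10 concordant results were obtained, with experimental error no more than 10%.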

A short description of data set [2]: Intravenous lethal dose of the compound. In kind it is ADME, organism-based. The note with it: mouse, in vivo. In short, it runs like this:
(§2)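 Mice, groups of 10 randomized animals; aqueous drug solution given intravenously at 0.2 mL/20 g body weight. Percentage dead scored 5 days after start of experiment; LD50 derived by the usual statistical method, reported with 95% confidence interval.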

Data set [3] is described as follows: Partition coefficient (logP) (cyclohexane). In kind it is physicochemical. Particulars: cyclohexane/water. In short, it runs like this:
(§3)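 Partition coefficients were measured by Brändström's titrimetric method at 25 °C in 1-octanol/water or cyclohexane/water. Amine hydrochloride in aqueous solution pre-saturated with the solvent was one-fifth neutralized with NaOH, then solvent was added. The pH was held at its original value by automatic alkali addition until equilibrium. Each value is the mean of eight determinations, reported with 95% confidence intervals.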

Data set [4] has as its system Mus musculus. In words: Compound was evaluated for lethal dose (pLD50 = log1/LD50 in mol/kg.). In kind it is toxicity, organism-based. Particulars: in vivo. In short, it runs like this: as §2
Data set [5] deals with Oryctolagus cuniculus. The data set can be described thus: Compound was evaluated for anesthetic dose (pAD = log 1/AD; AD = anesthetic dose).
The species entered for data set [6] is Mus musculus. The data set can be described thus: Antiarrhythmic activity (arrhythmy induced by HCCl3 in mice) measured as its effect on ventricular fibrillation; No effect. Format: functional, organism-based. Particulars: Heart.
The nature of data set [7]: Partition coefficient (logP). In kind it is physicochemical. Particulars: octanol/water. In short, it runs like this: as §3
A short description of data set [8]: Compound was evaluated for the apparent partition coefficient at pH 7.4. In kind it is physicochemical. The note with it: octanol/water. In a few lines: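 Apparent partition coefficient at pH 7.4 was calculated from the octanol/water log P and pKa using P = P'(1 + 10^(pKa − pH)).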
Data set [9] is described as follows: Dissociation constant was observed. Format: physicochemical. In a few lines:
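Values for water-insoluble compounds were obtained by extrapolation. Two values were derived indirectly from P = P'(1 + 10^(pKa − pH)), using P' measured at pH 12 and 7.34, or at pH 7.2 and 6.0.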

Data set [10] concerns Mus musculus. The data set can be described thus: Delay of respiratory arrest was observed at 10 mg/kg ip in mice in antiarrhythmic assay. In kind it is functional, Heart. Particulars: route intraperitoneal.
For data set [11], the system named is Oryctolagus cuniculus. In words: Anaesthetic activity measured as anaesthetic dose (AD) required to nullify the rabbit corneal reflex after 5 min;d = Irritant. In kind it is functional, organism-based. Particulars: Cornea. In short, it runs like this:
as §1

The subject of data set [12] is Mus musculus. The data set can be described thus: Delay of respiratory arrest was observed at 5 mg/kg ip in mice in antiarrhythmic assay. In kind it is functional, Heart. Particulars: route intraperitoneal.

These results are taken from ChEMBL document CHEMBL1121626, “Quantitative structure-activity relationships for N-[N',N'-disubstituted-amino)acetyl]arylamines for local anesthetic activity and acute toxicity” (J Med Chem, 1980).

SMILES strings stand for the structures. Active and inactive are the calls of the source. The calls are words filed in the database; no cut-off is given here.

For `CCN(CC)CC(=O)NC1c2ccccc2CCc2ccccc21.Cl`, the AD with Oryctolagus cuniculus [1] was found to be 20.9 mM. The molecule also registered an LD50 in [2] of 139 µmol/kg. The logP in data set [3] was 4.153; in data set [7], 4.41. In the data set on Mus musculus [4], the pLD50 is reported as 3.86. Besides, the pAD in the data set on Oryctolagus cuniculus [5] was 1.25. Besides, the outcome in the data set listed under Mus musculus [6] was inactive.

As to `CCCCCN(CCCCC)CC(=O)NCc1ccccc1.Cl`, the AD in the data set on Oryctolagus cuniculus [1] amounted to 29.3 mM. Also, the logP was determined as 5.259 in data set [3] and 5.19 in [7]. The molecule also registered a pAD in the data set with Oryctolagus cuniculus [5] of 1.53. Also, the result in the data set listed under Mus musculus [6] was inactive.

As for `CCN(CC)CC(=O)NC1CC(c2ccccc2)c2ccccc21.Cl` (stereo not given), the AD with Oryctolagus cuniculus [1] turned out to be 55.8 mM. Moreover, in data set [2], the LD50 was found to be 164 µmol/kg. Besides, the values for the logP in data set [3] and in [7] were 4.153 and 4.41, respectively. The molecule further displayed a pLD50 in the data set on Mus musculus [4] of 3.78. The same molecule came in with a pAD in the data set with Oryctolagus cuniculus [5] of 1.55. The outcome in the data set filed under Mus musculus [6] was inactive.

`CCN(CC)CC(=O)NC1CCc2ccccc21.Cl` (stereo not given) returned an AD with Oryctolagus cuniculus [1] of 27.9 mM. In data set [2], this molecule had an LD50 of 238 µmol/kg. The logD in data set [8] was found to be 1.88. The logP in data set [3] came out at 1.645; in data set [7] it was 2.74. This molecule gave a pLD50 in the data set on Mus musculus [4] of 3.62. In the data set on Oryctolagus cuniculus [5], this molecule had a pAD of 1.45. In addition, the outcome in the data set filed under Mus musculus [6] was inactive. For the same molecule, in data set [9], the pKa is 8.19.

In the case of `CCN(CC)CC(=O)NCc1ccccc1.Cl`, the AD with Oryctolagus cuniculus [1] is 117 mM. This molecule also registered an LD50 in data set [2] of 376 µmol/kg. In data set [8], the logD worked out at 1.39. Also, the logP came out at 1.02 in data set [3] and 2.14 in [7]. Besides, the pLD50 in the data set with Mus musculus [4] is given as 3.42. In the data set with Oryctolagus cuniculus [5], this molecule yielded a pAD of 0.93. In addition, in the data set filed under Mus musculus [6], the result was inactive. Also, in [9], the pKa was 8.07. Also, the Increase with Mus musculus [10] was 25%.

`CCCN(CCC)CC(=O)NCc1ccccc1.Cl` yielded an AD with Oryctolagus cuniculus [1] of 17.5 mM. In addition, in data set [2], the 50% lethal dose (LD50) amounted to 254 µmol/kg. Also, the logP in [3] turned out to be 2.386; in data set [7], 3.11. For the same molecule, the pLD50 with Mus musculus [4] stood at 3.59. This molecule had a pAD with Oryctolagus cuniculus [5] of 1.75. Also, the outcome in the data set listed under Mus musculus [6] was inactive.

In the data set on Oryctolagus cuniculus [1], `O=C(CN1CCCC1)NCc1ccccc1` yielded an AD of 196 mM. This molecule also returned an LD50 in data set [2] of 361 µmol/kg. In addition, the logD in [8] came out at 0.769. The log partition coefficient (logP) in data set [3] was 0.156; in [7], 1.69. Also, in the data set with Mus musculus [4], the pLD50 is given as 3.44. This molecule also showed a pAD with Oryctolagus cuniculus [5] of 0.71. For the same molecule, the outcome in the data set listed under Mus musculus [6] was inactive. For the same molecule, the pKa in data set [9] was 8.27.

Molecule `CCCN(CCC)CC(=O)NC1c2ccccc2-c2ccccc21.Cl` showed an AD in the data set with Oryctolagus cuniculus [1] of 20.9 mM. Further, the logD in data set [8] was 4.37. Moreover, the logP in data set [3] came out at 4.44; in data set [7] it was 4.61. For the same molecule, the pAD in the data set with Oryctolagus cuniculus [5] is given as 1.68. Also, in the data set listed under Mus musculus [6], the outcome was inactive. This molecule registered a pKa in data set [9] of 7.28.

Consider `Cl.O=C(CN1CCCCC1)NCc1ccccc1`, for which the AD with Oryctolagus cuniculus [1] was determined as 186 mM. In data set [2], the LD50 came to 245 µmol/kg. For the same molecule, the log distribution coefficient (logD) in data set [8] is 1.78. In addition, the results for the logP in data set [3] and in data set [7] were 1.198 and 2.27, respectively. This molecule also registered a pLD50 in the data set with Mus musculus [4] of 3.61. This molecule also came in with a pAD with Oryctolagus cuniculus [5] of 0.73. Moreover, the outcome in the data set listed under Mus musculus [6] was inactive. The pKa in data set [9] was 7.71.

Regarding `CCN(CC)CC(=O)NC1c2ccccc2-c2ccccc21.Cl`, in the data set with Oryctolagus cuniculus [1], the AD turned out to be 15.1 mM. This molecule came in with an LD50 in [2] of 146 µmol/kg. Further, in [8], the logD was found to be 2.96. In addition, the lipophilicity (logP) is 3.067 in data set [3] and 3.64 in data set [7]. Also, the pLD50 in the data set on Mus musculus [4] was 3.83. In the data set on Oryctolagus cuniculus [5], the pAD stood at 1.82. Also, the result in the data set listed under Mus musculus [6] was inactive. In data set [9], this molecule returned a pKa of 7.98.

The molecule `Cl.O=C(CN1CCOCC1)NCc1ccccc1` came in with an AD in the data set on Oryctolagus cuniculus [1] of 185 mM. Also, the median lethal dose (LD50) in data set [2] turned out to be 1720 µmol/kg. In data set [8], the logD is 0.67. The logP in data set [3] is -1.132; in [7], 0.672. In the data set with Mus musculus [4], the pLD50 is recorded as 2.77. For the same molecule, the pAD in the data set with Oryctolagus cuniculus [5] amounted to 0.73. Also, the result in the data set filed under Mus musculus [6] was inactive. In addition, the pKa in data set [9] turned out to be 4.98.

`CN(C)CC(=O)NCc1ccccc1.Cl`: the AD entry in the data set with Oryctolagus cuniculus [11] is listed as “Irritant”. The LD50 in [2] stood at 735 µmol/kg. Also, in data set [8], the logD stood at 0.681. The results for the logP in data set [3] and in data set [7] were -0.453 and 1.11, respectively. In the data set on Mus musculus [4], this molecule had a pLD50 of 3.13. Moreover, the outcome in the data set filed under Mus musculus [6] was inactive. The molecule also yielded a pKa in data set [9] of 7.62.

As to `CCCCN(CCCC)CC(=O)NCc1ccccc1.Cl`, in the data set on Oryctolagus cuniculus [1], the AD was found to be 16 mM. Further, in data set [2], the LD50 was determined as 116 µmol/kg. For the same molecule, the logP in data set [3] was found to be 3.791; in data set [7] it was 4.16. For the same molecule, the pLD50 in the data set with Mus musculus [4] came to 3.93. This molecule also gave a pAD in the data set with Oryctolagus cuniculus [5] of 1.8. Besides, in the data set listed under Mus musculus [6], the outcome was inactive. The same molecule returned an Increase in the data set with Mus musculus [12] of 33.2%.

With `CCCN(CCC)CC(=O)NC1CCc2ccccc21.Cl` (stereo not given), in the data set on Oryctolagus cuniculus [1], the AD came to 12.8 mM. For the same molecule, in data set [2], the LD50 was 145 µmol/kg. Moreover, the logP in data set [3] came out at 3.277; in data set [7], 3.79. The same molecule returned a pLD50 with Mus musculus [4] of 3.84. The molecule further registered a pAD in the data set with Oryctolagus cuniculus [5] of 1.89. Also, the result in the data set filed under Mus musculus [6] was inactive.

`CCN(CC)CC(=O)NCc1ccccc1-c1ccccc1.Cl` came in with an AD in the data set on Oryctolagus cuniculus [1] of 34.5 mM. In data set [2], the LD50 was determined as 128 µmol/kg. Also, the logP turned out to be 3.2 in data set [3] and 3.74 in [7]. Besides, the pLD50 in the data set with Mus musculus [4] came out at 3.89. In the data set on Oryctolagus cuniculus [5], this molecule came in with a pAD of 1.82. In addition, the result in the data set filed under Mus musculus [6] was inactive. The Increase in the data set with Mus musculus [12] came out at 20.5%.

Take `CCN(CC)CCOC(=O)c1ccc(N)cc1.Cl` [PROCAINE HYDROCHLORIDE]: the AD in the data set on Oryctolagus cuniculus [1] stood at 36.7 mM. The molecule also returned an LD50 in [2] of 169 µmol/kg. Besides, in the data set listed under Mus musculus [6], the result was inactive.

In the data set on Oryctolagus cuniculus [1], `CCN(CC)CC(=O)NC(c1ccccc1)c1ccccc1.Cl` had an AD of 15 mM. The molecule further displayed an LD50 in data set [2] of 212 µmol/kg. Moreover, the logP in [3] stood at 3.2; in [7], 3.74. In the data set with Mus musculus [4], this molecule came in with a pLD50 of 3.67. In the data set on Oryctolagus cuniculus [5], this molecule showed a pAD of 1.82. The outcome in the data set filed under Mus musculus [6] was inactive. The same molecule gave an Increase in the data set with Mus musculus [10] of 27.8%.
